The values that follow come from ChEMBL document CHEMBL1132154, “Novel partial agonists for the histamine H(3) receptor with high in vitro and in vivo activity” (J Med Chem, 1999).

For assay [1], the target named is Histamine H3 receptor (Mus musculus) (UniProt P58406). The experiment in a line: In vivo agonistic activity against histamine H3 receptor in mice after peroral administration. Type of assay: functional, organism-based. The procedure, abridged:
(§1)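 Swiss mice dosed orally with compounds as a methylcellulose suspension; brain histamine turnover assessed from increased (antagonist) or decreased (agonist) cerebral cortex N-methylhistamine level; intrinsic activity from modulation of this metabolite level; at least in triplicate.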

Assay [2] shares this target. In words: In vivo intrinsic activity against histamine H3 receptor in mice after peroral administration. It counts as organism-based. A digest of the protocol: as §1
In assay [3] the target is T1, Histamine H3 receptor (Rattus norvegicus, UniProt Q9QYN8). The experiment in a line: (§2) In vitro binding affinity against histamine H3 receptor from synaptosomes of rat cerebral cortex. It counts as subcellular, Brain. The procedure, abridged: (§3)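 Rat cerebral cortex synaptosomes; K+-evoked depolarization-induced [3H]histamine release measured for H3 agonist and antagonist activity; intrinsic activity derived from this preparation; at least triplicate.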

Assay [4] addresses T1, Histamine H3 receptor. In words: In vitro intrinsic activity against histamine H3 receptor from synaptosomes of rat cerebral cortex. It counts as subcellular, Brain. The procedure, abridged:
as §3

Assay [5] addresses Histamine H3 receptor (Cavia porcellus) (UniProt Q9JI35). In words: Antagonist activity against histamine H3 receptor in guinea pig ileum. Type of assay: functional, tissue-based. The procedure, abridged: (§4)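 Isolated guinea pig ileum segments, electrically evoked twitches; H3 antagonism from concentration-dependent inhibition of twitches by (R)-α-methylhistamine in presence of antagonist; agonist activity from concentration–response curves of the test compound in place of (R)-α-methylhistamine; each experiment at least in triplicate.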

Assay [6] deals with Histamine H2 receptor (Cavia porcellus) (UniProt P47747). In words: Antagonist activity against histamine H2 receptor in guinea pig atrium. It counts as functional, tissue-based. To be noted: Cardiac atrium. A digest of the protocol: (§5)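 Isolated guinea pig tissues: H1 activity on ileum, H2 activity on spontaneously beating right atrium, by standard functional methods; each test at least in triplicate; exact type of interaction not determined in every case.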

The target in assay [7] is T1, Histamine H3 receptor. The experiment in a line: Antagonist activity against histamine H3 receptor on synaptosomes of rat cerebral cortex. Type of assay: functional, subcellular, Brain. A digest of the protocol:
as §3

In assay [8] the target is T1, Histamine H3 receptor. The assay is described as §2. It counts as subcellular, Brain. The source holds these as a separate data set.
The target in assay [9] is Histamine H3 receptor (Cavia porcellus) (UniProt Q9JI35). In words: Binding affinity for guinea pig ileum histamine H3 receptor. Type of assay: tissue-based. The procedure, abridged: as §4
Assay [10] concerns the target Histamine H1 receptor (Cavia porcellus) (UniProt P31389). The experiment in a line: Antagonist activity against histamine H1 receptor in guinea pig ileum. Type of assay: functional, tissue-based. A digest of the protocol: as §5

SMILES strings stand for the structures. Some results are limits rather than exact numbers.

T1 sequence (Q9QYN8 whole entry): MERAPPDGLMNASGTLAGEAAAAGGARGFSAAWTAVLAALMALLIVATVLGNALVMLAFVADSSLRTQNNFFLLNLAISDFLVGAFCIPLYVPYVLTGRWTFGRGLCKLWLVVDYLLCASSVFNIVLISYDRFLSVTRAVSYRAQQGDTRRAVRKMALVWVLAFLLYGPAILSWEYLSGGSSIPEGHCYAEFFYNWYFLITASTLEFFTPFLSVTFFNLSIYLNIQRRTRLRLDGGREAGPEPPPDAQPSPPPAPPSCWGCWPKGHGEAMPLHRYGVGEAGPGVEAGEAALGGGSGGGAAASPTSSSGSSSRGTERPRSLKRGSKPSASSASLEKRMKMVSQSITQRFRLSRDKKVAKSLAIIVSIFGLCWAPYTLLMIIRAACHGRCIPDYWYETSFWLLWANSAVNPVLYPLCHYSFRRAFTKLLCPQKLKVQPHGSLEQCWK
Histamine H2 receptor (Cavia porcellus), sequence (P47747 whole entry): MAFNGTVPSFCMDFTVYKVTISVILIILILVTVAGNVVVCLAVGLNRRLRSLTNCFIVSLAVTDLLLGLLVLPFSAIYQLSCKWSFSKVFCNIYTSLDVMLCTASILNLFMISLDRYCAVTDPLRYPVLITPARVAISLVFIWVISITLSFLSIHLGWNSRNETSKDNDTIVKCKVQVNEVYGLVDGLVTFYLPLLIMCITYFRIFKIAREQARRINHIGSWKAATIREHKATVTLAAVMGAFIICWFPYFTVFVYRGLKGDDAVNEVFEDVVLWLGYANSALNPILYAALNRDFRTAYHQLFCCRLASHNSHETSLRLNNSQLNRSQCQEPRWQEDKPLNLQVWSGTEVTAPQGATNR
Histamine H3 receptor (Mus musculus), sequence (P58406 whole entry): as the sequence (Q9QYN8 whole entry) above, with T15A, A286T, A290G, R387H, I389V counted along it
Histamine H1 receptor (Cavia porcellus), sequence (P31389 whole entry): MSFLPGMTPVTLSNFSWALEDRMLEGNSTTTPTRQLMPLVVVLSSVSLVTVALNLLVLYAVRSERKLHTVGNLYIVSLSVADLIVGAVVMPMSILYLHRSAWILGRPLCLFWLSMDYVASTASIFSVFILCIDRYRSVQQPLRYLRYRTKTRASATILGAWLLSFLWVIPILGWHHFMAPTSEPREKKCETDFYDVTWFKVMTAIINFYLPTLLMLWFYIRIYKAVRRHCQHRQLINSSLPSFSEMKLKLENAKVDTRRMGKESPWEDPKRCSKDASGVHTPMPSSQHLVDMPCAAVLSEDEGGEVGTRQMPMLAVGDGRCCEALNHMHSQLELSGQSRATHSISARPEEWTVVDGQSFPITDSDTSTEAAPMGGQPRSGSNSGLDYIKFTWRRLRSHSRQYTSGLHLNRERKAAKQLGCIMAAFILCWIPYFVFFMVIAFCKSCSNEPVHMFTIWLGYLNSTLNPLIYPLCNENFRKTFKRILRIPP
Histamine H3 receptor (Cavia porcellus), sequence (Q9JI35 whole entry): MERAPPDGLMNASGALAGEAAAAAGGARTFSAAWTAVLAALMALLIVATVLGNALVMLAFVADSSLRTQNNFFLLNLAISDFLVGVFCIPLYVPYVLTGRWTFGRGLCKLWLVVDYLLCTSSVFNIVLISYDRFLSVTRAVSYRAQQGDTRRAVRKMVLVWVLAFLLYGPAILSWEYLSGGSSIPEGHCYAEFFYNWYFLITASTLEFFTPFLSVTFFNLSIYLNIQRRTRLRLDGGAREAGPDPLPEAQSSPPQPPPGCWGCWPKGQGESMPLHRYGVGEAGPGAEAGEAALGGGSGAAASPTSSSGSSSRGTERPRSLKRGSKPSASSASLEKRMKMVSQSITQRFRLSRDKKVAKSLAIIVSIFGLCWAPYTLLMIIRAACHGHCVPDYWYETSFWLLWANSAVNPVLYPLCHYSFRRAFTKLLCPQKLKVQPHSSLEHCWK

In [1], `CC(C)CCOCCCc1c[nH]cn1` yielded an ED50 of 0.51 mg/kg. Moreover, the figures for the Intrinsic activity (in assay [2]; at Histamine H3 receptor [4]) were 1 and 0.22, respectively. Moreover, the EC50 at Histamine H3 receptor [3] was 128 nM. The pkB in assay [5] stood at 7.03; in [6] it was 3.5; in assay [10], 4.5. Moreover, the Ki is 14.1 nM on Histamine H3 receptor [7] and 14 nM on Histamine H3 receptor [8]. The molecule also had a Kb in assay [9] of 93 nM.

`CCC(C)(C)NC(=O)OCCCc1c[nH]cn1` gave an ED50 in assay [1] of 0.2 mg/kg. The Intrinsic activity in assay [2] worked out at 0.4. Moreover, the figures for the pkB in assay [5], in assay [6] and in assay [10] were 7.34, 3.5 and 4.8, respectively. For the same molecule, in [9], the Kb stood at 46 nM.

As for `CC(C)(C)CCOCCCc1c[nH]cn1`, the ED50 in [1] was 0.29 mg/kg. For the same molecule, the Intrinsic activity in assay [2] is 1; on Histamine H3 receptor [4] it was 0.55. Also, a half-maximal effect at Histamine H3 receptor [3] (EC50) was put at 45 nM. In addition, the pkB is 7.38 in assay [5], below 4 in assay [6] and 4.5 in assay [10]. The Ki at Histamine H3 receptor [7] and at Histamine H3 receptor [8] was 10 nM in each case. Also, the Kb in assay [9] turned out to be 42 nM.

For the molecule `CC(C)CNC(=O)OCCCc1c[nH]cn1`, the ED50 in assay [1] is above 10 mg/kg. Further, the pkB in [5] is 7.39; in [6] it was below 4; in assay [10] it was below 4.5. The Kb in assay [9] stood at 41 nM.

The molecule `CC(C)(C)NC(=O)OCCCc1c[nH]cn1.O=CC(=O)/C(O)=C/O` came in with an ED50 in assay [1] of 0.9 mg/kg. The molecule also came in with an Intrinsic activity in assay [2] of 0.7. Also, the pkB in [5] was 7.22; in [6], below 4; in [10] it was below 4. In assay [9], this molecule had a Kb of 60 nM.

In turn, `CC(C)NC(=O)OCCCc1c[nH]cn1.O=CC(=O)/C(O)=C/O` came in with an ED50 in assay [1] of 15 mg/kg. The pkB in [5] was 7.04; in [6] it was below 4.3; in assay [10], below 4. The inhibition constant (Ki) was 81.3 nM at Histamine H3 receptor [7] and 82 nM on Histamine H3 receptor [8]. The molecule also gave a Kb in assay [9] of 91 nM.

Consider `CC(C)(C)CCNC(=O)OCCCc1c[nH]cn1.O=CC(=O)/C(O)=C/O`, for which the pkB in assay [5] turned out to be 7.53; in assay [6] it was 4.3; in assay [10], 4.2. The Kb in assay [9] worked out at 30 nM.

Regarding `CC(C)(C)CC(C)(C)NC(=O)OCCCc1c[nH]cn1`, the pkB in assay [5] is 7.58; in assay [6], 4.3; in [10] it was 6. For the same molecule, the figures for the Ki on Histamine H3 receptor [7] and on Histamine H3 receptor [8] were 41.7 nM and 42 nM, respectively. Moreover, in assay [9], the Kb is 28 nM.

In [1], `CC(C)CCCOCCCc1c[nH]cn1` came in with an ED50 of 0.15 mg/kg. Moreover, the Intrinsic activity in [2] stood at 0.6; at Histamine H3 receptor [4] it was 0.25. Also, the pkB in assay [5] turned out to be 7.89; in assay [6], 4.6; in [10], 5. Besides, the Ki on Histamine H3 receptor [7] was 9.33 nM; at Histamine H3 receptor [8], 9.4 nM. Besides, the Kb in [9] was determined as 13 nM.

In turn, `CC(C)(C)CNC(=O)OCCCc1c[nH]cn1.O.O=C(O)C(=O)O` had a 50% effective dose (ED50) in assay [1] of 0.48 mg/kg. Moreover, the Intrinsic activity came out at 0.7 in assay [2] and 0.15 at Histamine H3 receptor [4]. The pkB amounted to 7.4 in assay [5], 3.2 in [6] and 3.5 in assay [10]. Further, the figures for the Ki on Histamine H3 receptor [7] and on Histamine H3 receptor [8] were 22.9 nM and 23 nM, respectively. The same molecule yielded a Kb in [9] of 40 nM.

`CC(C)COCCCc1c[nH]cn1` showed a pkB in [5] of 6.64. Also, the Ki was 138 nM at Histamine H3 receptor [7] and 139 nM on Histamine H3 receptor [8]. This molecule showed a Kb in assay [9] of 228 nM.

With `N=C(N)SCCc1c[nH]cn1`, the ED50 in assay [1] was 1 mg/kg. Besides, the Intrinsic activity in assay [2] worked out at 1. The molecule also yielded a Kb in assay [9] of 6.6 nM.
